This is a sample that favours compounds with a hit; in the whole collection about 2.5% have one here.
EP2 mod: modulators of human EP2 prostaglandin E2 receptor. P43116. EP2-expressing cells, cAMP HTRF FRET, PGE2 co-stimulation. induction, % at 25 µM. 260,000 compounds, 0.83% hits;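 active = compounds whose cAMP rise, as percent of the full-agonist control response, exceeds 60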;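 note: rat C6 glioma line stably carrying human EP2 under a CMV promoter; the protocol text gives 20 µM as final concentration; 100% = response of wells given 1 µM PGE2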
Target sequence (P43116 whole entry, looked up): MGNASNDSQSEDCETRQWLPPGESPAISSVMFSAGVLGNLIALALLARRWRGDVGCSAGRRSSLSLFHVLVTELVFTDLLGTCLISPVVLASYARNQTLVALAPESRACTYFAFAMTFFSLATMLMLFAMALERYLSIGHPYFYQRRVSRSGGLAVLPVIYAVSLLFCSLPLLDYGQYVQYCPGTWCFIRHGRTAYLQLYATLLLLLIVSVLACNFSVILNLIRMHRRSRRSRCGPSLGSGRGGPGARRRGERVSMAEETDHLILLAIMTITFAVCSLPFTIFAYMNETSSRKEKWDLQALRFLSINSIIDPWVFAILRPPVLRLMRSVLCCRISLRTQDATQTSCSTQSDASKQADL
PfGluPho inh: PfG6PD (Plasmodium falciparum) enzyme inhibition; PfGluPho enzyme, NADPH resazurin-diaphorase fluorescence; inhibition, % at 20 µM; 350,000 compounds, 0.78% hits; AID 504690;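 active = inhibition reaching at least a set limit at 20 µM in the primary screen, cut at about 59% in these data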;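 note: 0% = DMSO wells with substrate and 100% = DMSO wells lacking glucose-6-phosphate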
PGE2 EP2 inh: blocks the human prostaglandin E2 receptor EP2; P43116; C6 glioma cells expressing human EP2, cAMP TR-FRET; cells stimulated with saturating PGE2; inhibition, % at 25 µM; 260,000 compounds, 0.52% hits; AID 1422;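 active = percent inhibition above 40 after rounding to a whole number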;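 note: rat C6 glioma host cells with rolipram phosphodiesterase inhibitor present; the protocol text gives 20 µM as final concentration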
PHOSPHO1 block: inhibitors of human PHOSPHO1 phosphatase | 290,000 compounds, 1.1% hits | AID 1565 | inhibition, % at 13.3 µM | recombinant PHOSPHO1, absorbance phosphatase assay | Q8TCT1; in the data active = inhibition above about 60%
Target sequence (Q8TCT1 whole entry, looked up): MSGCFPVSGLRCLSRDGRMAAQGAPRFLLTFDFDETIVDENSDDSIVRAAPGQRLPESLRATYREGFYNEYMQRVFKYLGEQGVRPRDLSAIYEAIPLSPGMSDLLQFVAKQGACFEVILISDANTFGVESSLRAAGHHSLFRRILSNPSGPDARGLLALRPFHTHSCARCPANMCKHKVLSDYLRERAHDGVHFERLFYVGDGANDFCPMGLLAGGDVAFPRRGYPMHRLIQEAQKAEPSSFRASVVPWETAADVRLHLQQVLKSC
TbHK1 inh: T. brucei hexokinase 1 inhibition; 220,000 compounds, 0.11% hits; AID 1430; inhibition, % at 10 µM; recombinant TbHK1, G6PDH-coupled NADH A340;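 active = inhibition of 50% or more in the single-dose primary screen; inactive = inhibition below 50%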
HKDC1 inh: blocks human hexokinase HKDC1 activity. Q2TB90. recombinant HKDC1, G6PDH/diaphorase resazurin coupled fluorescence. 340,000 compounds, 0.16% hits. AID 493160. inhibition, % at 20 µM;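 active = inhibition above about 35% when tested at 20 µM, limit read from the data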;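 note: plate controls were DMSO wells with enzyme for no effect and DMSO wells lacking enzyme for full effect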
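Assay system – recombinant HKDC1 (HK5) hexokinase enzyme, produced in-house · Input – HKDC1 at 5 µg/mL · Reagent – glucose plus 1 mM ATP as hexokinase substrates · Timing – 90 min reaction incubation at room temperature, dark · Measured by – G6PDH/diaphorase-coupled fluorescence, 1 mM NADP, 100 µM resazurin, 525/613 nm · Benchmarks – DMSO-enzyme wells negative, buffer-substituted wells positive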
Numbers without * were called inactive; / = no result given; ! = repeats disagree.

SMILES | EP2 mod | PfGluPho inh | PGE2 EP2 inh | PHOSPHO1 block | TbHK1 inh | HKDC1 inh
COc1cc(C(=O)N2CCC(C(=O)c3cccnc3)CC2)cc(OC)c1OC | -19 | / | 8 | / | / | /
O=C(Nc1nnc(-c2ccco2)s1)c1ccccc1 | 32 | 26 | 46* | 74* | -29 | 2
CC1CCc2c(sc(NC(=O)c3cccs3)c2C(=O)O)C1 (stereo not drawn) | / | 12 | / | 6 | / | 8
CCc1nn(CC(=O)N2C(C)CCCC2C)c(=O)c2cc3sc(C)cc3n12 (stereo not drawn) | -7 | / | / | / | / | /
O=C(CCl)Nc1nc(-c2ccco2)c(-c2ccco2)s1 | 3 | 20 | 10 | 9 | -13 | 25
Cc1ccc(-c2cc(C(=O)N3CCC(C)CC3)no2)cc1 | -67 | / | 9 | / | / | /
S=C(Cc1cccnc1)N1CCOCC1 | 6 | 43 | 12 | 60* | 35 | -9
OC(CN1CCC2(CC1)CC(O)c1ccc3ccccc3c1O2)c1ccc(Cl)cc1 (stereo not drawn) | -86 | / | 50* | / | / | /
CCOCc1cnc(C)nc1NCC(=O)c1c(C)[nH]c2ccc(OC)cc12 | -9 | 4 | 9 | 64* | -14 | -2
COC(=O)C1=C(C)NC(C)=C(C(=O)OC)C1c1ccccc1[N+](=O)[O-] | -29 | 75* | 17 | -21 | -8 | -6
CCCn1c(SCC(=O)Nc2ccccc2N2CCCCC2)nc2c1c(=O)n(C)c(=O)n2C | 78*! | 0 | 22 | -7 | 1 | 0
COC(=O)CSC1=C(C#N)C(c2ccc3c(c2)OCO3)C2=C(CCCC2=O)N1 (stereo not drawn) | -3 | 22 | 17 | 66* | -13 | 4
COc1ccccc1C(=O)Nc1nc2ccccc2s1 | / | 26 | / | -13 | / | 6
CC(C)[N+](C)(C)CC(O)CN(c1ccccc1)c1ccccc1 (stereo not drawn) | 30 | 1 | 7 | 85* | 1 | 4
C[C@@H]1OC(O[C@H]2[C@H](OC(=O)[C@]34CCC(C)(C)CC3C3=CCC5[C@@]6(C)CC[C@H](OC7O[C@@H](C)[C@H](O[C@@H]8OC[C@@H](O)[C@H](O)[C@H]8O)[C@@H](O)[C@H]7O)C(C)(C)C6CC[C@@]5(C)[C@]3(C)CC4O)OC[C@H](O)[C@H]2O)[C@H](O)[C@H](O)[C@H]1O[C@@H]1O[C@H](CO)[C@@H](O)[C@H](O)[C@H]1O (stereo partly drawn) | -25 | / | 108* | / | / | /
COc1ccc(CC(=O)Nc2nn(C)c3nc4c(C)cccc4cc23)cc1 | -22 | 4 | 48* | 28 | -6 | -4
CCN(CC)CCN(C)C(=O)CCc1nnc(-c2ccc(C)s2)o1 | -3 | -23 | 4 | 60* | -4 | -4
Cc1ccc2nc(N3CCN(C(=O)CCC(=O)O)CC3)nc(-c3ccccc3)c2c1 | / | -3 | / | / | / | -2
COC(=O)C(NNc1ccccc1)(NC(=O)c1ccc(F)cc1)C(F)(F)F (stereo not drawn) | -52 | -5 | 3 | 92* | -4 | -1
Nc1nc(SCc2ccccc2)sc1C(=O)N1CCCCC1 | / | 5 | / | / | / | /
COc1cc(CCc2ccc3c(c2)OCO3)oc(=O)c1 | 63* | 3 | 17 | 27 | -8 | -1
CCOC(=O)c1sc(NC(=O)C(C)C)c(C(=O)OCC)c1C | 24 | / | 7 | / | / | /
O=C1c2ccccc2C(=O)N1c1ccc(Cc2ccc(N3C(=O)c4ccccc4C3=O)cc2)cc1 | 15 | / | 49* | / | / | /
Cc1c(N2C(=O)c3ccc4c5c(ccc(c35)C2=O)CC4)c(=O)n(-c2ccccc2)n1C | -22 | 7 | 16 | 78* | -11 | 28
C=CCNc1nc(N)c(C(=O)Nc2cc(C)on2)s1 | -4 | 3 | 46* | 0 | -55 | -6
SMILES | EP2 mod | PfGluPho inh | PGE2 EP2 inh | PHOSPHO1 block | TbHK1 inh | HKDC1 inh
COc1ccc2c(c1)cc(C)c1nn(CC(=O)NC3CCCC3)c(=O)n12 | 19 | / | / | / | / | /
CC1=C(C(=O)OC(C)C)C(c2ccc(Br)cc2)C2=C(CC(C)(C)CC2=O)N1 (stereo not drawn) | -77 | / | 8 | / | / | /
CC(=O)N1CCN(c2nc(-c3ccco3)c3c(c2C#N)CC(C)(C)SC3)CC1 | 34 | 34 | 9 | 86* | -14 | -2
O=[N+]([O-])c1ccc2c(N=Nc3ccc4ccccc4c3O)c(O)cc(S(=O)(=O)O)c2c1 | -39 | / | 51* | / | / | /
CC(C)c1ccc(C(=O)Nc2nnc(S(=O)(=O)N3CCCCC3)s2)cc1 | / | -20 | / | 44 | / | -1
CC(=O)N(CCCN(C)C)c1nc(-c2ccc(F)cc2)cs1 | -45 | / | 12 | / | / | /
CN1CCc2cc3c(c4c2[C@H]1[C@H](O)c1ccccc1-4)OCO3 | 13 | 52 | 10 | -11 | 1 | 13
Nn1c(Cc2cccc3ccccc23)nnc1SCn1nnc2ccccc2c1=O | 6 | 3 | 18 | 87* | 29 | -6
Cc1ccnc(N2CCCC(C(=O)Nc3ccc(C(C)(C)C)cc3)C2)n1 (stereo not drawn) | -43 | / | 8 | / | / | /
O=C(COc1ccccc1Br)Nc1nc2ccccc2s1 | -94 | / | 16 | / | / | /
O=C(Nc1ccccc1-c1ccccc1)c1cnccn1 | 66*! | 8 | 14 | -11 | 4 | -3
CCOC(=O)c1c(-c2cccc([N+](=O)[O-])c2)csc1N | 56 | 30 | 2 | -21 | 2 | -2
OCCOCCN1CCN(C(c2ccccc2)c2ccc(Cl)cc2)CC1 (stereo not drawn) | 15 | -4 | 20 | 4 | -3 | -2
CC(C)OC(=O)c1ccc(NCc2cc(O)ccc2O)cc1 | / | 35 | / | / | / | 26
NC(=O)c1ccc(NC(=O)COc2ccc(S(=O)(=O)N3CCCC3)cc2)cc1 | -28 | / | 7 | / | / | /
Nc1nc(CSc2nc3ccccc3[nH]2)cs1 | -1 | -9 | 14 | 97* | -2 | -5
COc1ccc(C(O)CN2CCC(O)(c3ccccc3C)CC2)cc1OC (stereo not drawn) | -59 | / | 9 | / | / | /
CCCCC[C@H](O)/C=C/[C@H]1C=CC(=O)[C@@H]1C/C=C\CCCC(=O)O | 103* | / | 9 | -6 | 41 | /
O=C(CNC(=O)Cc1ccccc1)N=Nc1c(O)[nH]c2ccccc12 | / | 4 | / | 24 | / | -1
O=C(NCCCN1CCN(Cc2ccccc2)CC1)C1CCN(S(=O)(=O)N2CCC3(CC2)OCCO3)CC1 | -6 | 11 | 12 | -17 | -1 | -10
CCCOc1cccc(/C(O)=C2/C(=O)C(=O)N(CCN(C)C)C2c2ccco2)c1 (stereo not drawn) | -13 | / | 8 | / | / | /
COCCOc1cccc(CN2CCC(O)(c3ccc(F)cc3)CC2)c1 | -20 | / | 7 | / | / | /
Cc1cc(C)n2nc(C)c(Br)c2n1 | -15 | 1 | 17 | 12 | 4 | -8
CC(=O)Nc1c(O)c2ccccc2oc1=O | 25 | / | 10 | / | / | /
Cc1ccc(-c2ccc(/C=N\NC(=O)C3C(=O)NCC3c3ccccc3)o2)cc1Cl (stereo not drawn) | -13 | 2 | 7 | 60* | -45 | -1
CC(C)C1=C[C@@]23CC[C@@H]4[C@](C)(CCC[C@@]4(C)C(=O)O)[C@@H]2C[C@@H]1[C@H](C(=O)O)[C@@H]3C(=O)O | 5 | / | 50* | / | / | /
COC(=O)c1c(NC(=O)c2ccc(OC)c(OC)c2)sc(C(=O)Nc2cccc(C)c2C)c1C | -5 | / | 13 | / | / | /
Fc1ccc(-n2c(-c3ccc4ccccc4n3)n[nH]c2=S)cc1 | 21 | 45 | 7 | 60* | -11 | -1

High-throughput results deposited in PubChem by several laboratories.
